Measurements as given in ChEMBL document CHEMBL3797175, “Discovery of 6-(difluoro(6-(4-fluorophenyl)-[1,2,4]triazolo[4,3-b][1,2,4]triazin-3-yl)methyl)quinoline as a highly potent and selective c-Met inhibitor” (Eur J Med Chem, 2016).
Activity calls are given as the source filed them. The calls are words filed in the database; no cut-off is given here.

What was measured:
[1] = Clearance in Sprague-Dawley rat at 2 mg/kg, iv administered as single dose; type: ADME, organism-based; conditions: in vivo
Outline: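 Male Sprague Dawley rats (n=3), single dose. iv 2 mg/kg in 1% DMA/9% Cremophor/90% saline. po 10 mg/kg in 0.5% CMC-Na. Where iv was 10 mg/kg: 10% DMSO/10% Tween 80/80% (40% PEG40); po in that case in 10% DMSO/5% Tween 80/85% saline.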

[2] = molecular target: Insulin-like growth factor 1 receptor (Homo sapiens) (UniProt P08069); test: Inhibition of recombinant IGF1R (unknown origin) using poly (Glu, Tyr) 4:1 as substrate at 1000 nM incubated for 60 mins by ELISA relative to control
Outline: (§1)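 Recombinant tyrosine kinases assayed on wells precoated with poly(Glu,Tyr)4:1 (20 µg/mL). ATP 10 µmol/L in HEPES pH 7.4 buffer with MgCl2, MnCl2, Na3VO4 and DTT; compound in 1% DMSO, 1% DMSO as control. Reaction 60 min at 37 °C. Phosphotyrosine detected with PY99 and HRP anti-mouse, o-phenylenediamine, A490. Inhibition % relative to control; two experiments.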

[3] = Selectivity ratio of IC50 for human AGS cells to IC50 for human EBC1 cells; type: ADME, cell-based
Outline: (§2)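 Both IC50s in each ratio come from one proliferation assay. Cells were seeded and exposed the next day to a range of concentrations for 72 h, then read by SRB or MTT. IC50s were fitted by four-parameter concentration–response, with each concentration at least in triplicate and at least 2 experiments. BaF3/TPR-Met is murine pre-B BaF3 transfected with TPR-MET and puromycin-selected.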

[4] = molecular target: Fibroblast growth factor receptor 1 (Homo sapiens) (UniProt P11362); test: Inhibition of recombinant FGFR1 (unknown origin) using poly (Glu, Tyr) 4:1 as substrate at 1000 nM incubated for 60 mins by ELISA relative to control; outline: as §1
[5] = molecular target: Mast/stem cell growth factor receptor Kit (Homo sapiens) (UniProt P10721); test: Inhibition of recombinant c-Kit (unknown origin) using poly (Glu, Tyr) 4:1 as substrate at 1000 nM incubated for 60 mins by ELISA relative to control; outline: as §1
[6] = molecular target: Tyrosine-protein kinase ABL1 (Homo sapiens) (UniProt P00519); test: Inhibition of recombinant ABL (unknown origin) using poly (Glu, Tyr) 4:1 as substrate at 1000 nM incubated for 60 mins by ELISA relative to control; outline: as §1
[7] = molecular target: T1, Hepatocyte growth factor receptor (Homo sapiens, UniProt P08581); test: Inhibition of c-Met phosphorylation at Tyrosine 1234 in HGF stimulated human U87MG cells at 10 nM after 1 hr by Western blot analysis; type: cell-based; conditions: U-87MG ATCC
Outline: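 U87MG cells serum-starved 24 h, pretreated with compound 1 h at 37 °C, then stimulated with HGF (100 ng/mL) for 15 min. Lysed in 1× SDS sample buffer, resolved by 10% SDS-PAGE and blotted to nitrocellulose. Probed for phospho-c-Met, phospho-ERK1/2, phospho-AKT and totals, with GAPDH as loading control. ECL detection.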

[8] = molecular target: T1, Hepatocyte growth factor receptor; test: Inhibition of c-Met in human EBC1 cells assessed as reduction in AKT phosphorylation at Serine 473 at 10 nM after 1 hr by Western blot analysis; type: cell-based
Outline: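 EBC-1 or MKN45 cells treated with compound 1 h at 37 °C without HGF, then lysed in 1× SDS sample buffer. Lysates run on 10% SDS-PAGE and transferred to nitrocellulose. Probed with antibodies to c-Met, phospho-c-Met, phospho-ERK1/2, phospho-AKT, AKT and GAPDH, then HRP secondary. ECL detection.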

[9] = molecular target: Tyrosine-protein kinase Mer (Homo sapiens, UniProt Q12866); test: Inhibition of recombinant c-Mer (unknown origin) using poly (Glu, Tyr) 4:1 as substrate incubated for 60 mins by ELISA
[10] = Antiproliferative activity against human NCI-HCC827 cells after 72 hrs by SRB or MTT assay; type: functional, cell-based; conditions: HCC827, 72 h
Outline: (§3)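 Cells seeded, exposed next day to a range of concentrations for 72 h. Growth read by sulforhodamine B or MTT. IC50 from four-parameter concentration-response fit. Each concentration tested at least in triplicate, with at least 2 experiments.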

[11] = Antiproliferative activity against human SGC7901 cells after 72 hrs by SRB or MTT assay; type: functional, cell-based; conditions: SGC-7901, 72 h; outline: as §3
[12] = Antiproliferative activity against human BGC823 cells after 72 hrs by SRB or MTT assay; type: functional, cell-based; conditions: BGC-823, 72 h; outline: as §3
SNU1 = test: Antiproliferative activity against human SNU1 cells after 72 hrs by SRB or MTT assay; type: functional, cell-based; conditions: SNU1, 72 h; outline: as §3
[13] = molecular target: Hepatocyte growth factor receptor (Canis lupus familiaris) (UniProt Q75ZY9); test: Inhibition of c-Met in MDCK cells assessed as inhibition of HGF-induced cell scattering after 24 hrs by crystal violet staining based microscopic analysis
Outline: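 MDCK cells, 1.5×10^3 per well, grown overnight, then given increasing compound concentrations plus HGF (100 ng/mL). Incubated 24 h at 37 °C, 5% CO2. Fixed in 4% paraformaldehyde 15 min, stained with 0.2% crystal violet and imaged by microscopy. Three independent experiments.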

[14] = Selectivity ratio of IC50 for human PANC1 cells to IC50 for human EBC1 cells; type: ADME, cell-based; conditions: panc-1
Outline: (§4)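 Each cell line was seeded in 96-well plates, then exposed the next day to a range of compound concentrations for 72 h. Growth was read by SRB or MTT assay, and IC50 was fitted by a four-parameter concentration-response curve. Each concentration was run at least in triplicate, in at least 2 experiments. BaF3/TPR-Met are murine pre-B BaF3 cells transfected with TPR-MET cDNA and selected in puromycin.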

[15] = Selectivity ratio of IC50 for human U87MG cells to IC50 for human EBC1 cells; type: ADME, cell-based; conditions: u-87mg atcc
[16] = Selectivity ratio of IC50 for human Bel7404 cells to IC50 for human MKN45 cells; type: ADME, cell-based; outline: as §2
[17] = Selectivity ratio of IC50 for human SMMC7721 cells to IC50 for human EBC1 cells; type: ADME, cell-based; conditions: smmc-7721; outline: as §4
[18] = Selectivity ratio of IC50 for human HCT116 cells to IC50 for human MKN45 cells; type: ADME, cell-based; conditions: hct-116; outline: as §2
[19] = Selectivity ratio of IC50 for human NCI-HCC827 cells to IC50 for human EBC1 cells; type: ADME, cell-based; outline: as §2
[20] = Selectivity ratio of IC50 for human NCI-H358 cells to IC50 for mouse BAF3 cells expressing TPR-MET; type: ADME, cell-based; outline: as §2
[21] = Selectivity ratio of IC50 for human NCI-H3122 cells to IC50 for human MKN45 cells; type: ADME, cell-based; conditions: mkn-45; outline: as §2
[22] = Selectivity ratio of IC50 for human NCI-H661 cells to IC50 for human EBC1 cells; type: ADME, cell-based; outline: as §2
[23] = Selectivity ratio of IC50 for human MGC803 cells to IC50 for human EBC1 cells; type: ADME, cell-based; conditions: mgc-803; outline: as §2
[24] = Selectivity ratio of IC50 for human SPCA1 cells to IC50 for human MKN45 cells; type: ADME, cell-based; conditions: SPCA1 cells versus MKN45 cells

T1 sequence (P08581 whole entry): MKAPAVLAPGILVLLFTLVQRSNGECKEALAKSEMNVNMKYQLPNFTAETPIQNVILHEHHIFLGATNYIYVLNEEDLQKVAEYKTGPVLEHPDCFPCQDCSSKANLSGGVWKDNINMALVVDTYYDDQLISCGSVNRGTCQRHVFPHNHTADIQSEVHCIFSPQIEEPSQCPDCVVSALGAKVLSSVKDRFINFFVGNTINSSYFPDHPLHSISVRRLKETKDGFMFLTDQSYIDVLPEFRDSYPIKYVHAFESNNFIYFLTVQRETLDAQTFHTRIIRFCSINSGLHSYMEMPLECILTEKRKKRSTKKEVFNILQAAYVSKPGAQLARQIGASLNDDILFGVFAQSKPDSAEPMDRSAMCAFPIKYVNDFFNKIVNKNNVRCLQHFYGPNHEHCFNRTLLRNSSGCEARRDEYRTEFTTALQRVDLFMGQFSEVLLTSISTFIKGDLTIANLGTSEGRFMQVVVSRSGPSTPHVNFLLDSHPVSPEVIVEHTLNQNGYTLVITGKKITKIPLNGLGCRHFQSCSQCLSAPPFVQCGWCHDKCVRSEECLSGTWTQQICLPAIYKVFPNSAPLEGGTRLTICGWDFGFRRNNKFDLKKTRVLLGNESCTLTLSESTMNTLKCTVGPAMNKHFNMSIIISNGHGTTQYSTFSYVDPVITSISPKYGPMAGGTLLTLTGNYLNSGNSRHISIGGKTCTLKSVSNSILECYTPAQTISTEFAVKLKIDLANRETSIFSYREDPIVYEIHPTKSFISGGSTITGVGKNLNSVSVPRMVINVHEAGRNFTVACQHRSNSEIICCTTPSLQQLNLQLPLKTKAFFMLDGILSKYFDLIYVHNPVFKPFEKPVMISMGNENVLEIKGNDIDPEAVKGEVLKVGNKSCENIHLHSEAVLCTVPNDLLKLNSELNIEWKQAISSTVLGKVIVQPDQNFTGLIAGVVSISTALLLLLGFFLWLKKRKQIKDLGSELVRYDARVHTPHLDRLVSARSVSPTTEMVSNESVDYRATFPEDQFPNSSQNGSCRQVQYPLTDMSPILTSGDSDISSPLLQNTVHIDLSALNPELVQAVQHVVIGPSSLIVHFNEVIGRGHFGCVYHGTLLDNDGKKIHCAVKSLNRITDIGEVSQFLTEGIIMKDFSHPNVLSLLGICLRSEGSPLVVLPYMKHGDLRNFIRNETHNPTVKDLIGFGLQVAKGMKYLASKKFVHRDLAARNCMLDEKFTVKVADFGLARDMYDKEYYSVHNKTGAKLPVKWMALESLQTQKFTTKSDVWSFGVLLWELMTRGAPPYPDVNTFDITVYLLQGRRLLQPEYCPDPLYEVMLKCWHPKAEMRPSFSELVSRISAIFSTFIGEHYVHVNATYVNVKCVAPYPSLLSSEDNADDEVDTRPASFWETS
Insulin-like growth factor 1 receptor (Homo sapiens), sequence (P08069 31-736 limits assumed): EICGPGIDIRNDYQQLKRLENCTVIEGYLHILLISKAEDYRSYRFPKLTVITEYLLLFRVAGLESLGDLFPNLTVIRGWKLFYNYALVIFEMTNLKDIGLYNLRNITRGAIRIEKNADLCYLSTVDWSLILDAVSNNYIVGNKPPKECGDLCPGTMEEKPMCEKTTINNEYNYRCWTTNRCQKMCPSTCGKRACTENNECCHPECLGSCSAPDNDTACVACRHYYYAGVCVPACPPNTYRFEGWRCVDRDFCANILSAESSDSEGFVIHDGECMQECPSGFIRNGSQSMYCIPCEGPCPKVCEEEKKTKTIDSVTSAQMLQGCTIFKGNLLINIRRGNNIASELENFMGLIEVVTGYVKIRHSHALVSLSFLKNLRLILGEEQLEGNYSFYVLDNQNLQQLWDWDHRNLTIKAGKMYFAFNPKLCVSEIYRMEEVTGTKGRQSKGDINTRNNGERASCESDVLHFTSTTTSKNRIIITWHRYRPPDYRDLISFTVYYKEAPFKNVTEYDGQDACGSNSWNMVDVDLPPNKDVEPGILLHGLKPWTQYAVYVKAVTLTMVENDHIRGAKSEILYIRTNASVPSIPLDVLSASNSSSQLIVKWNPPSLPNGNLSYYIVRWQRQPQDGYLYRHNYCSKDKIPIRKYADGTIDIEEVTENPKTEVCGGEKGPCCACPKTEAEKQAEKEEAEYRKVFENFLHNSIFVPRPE
Insulin-like growth factor 1 receptor (Homo sapiens), sequence (P08069 741-1367 limits assumed): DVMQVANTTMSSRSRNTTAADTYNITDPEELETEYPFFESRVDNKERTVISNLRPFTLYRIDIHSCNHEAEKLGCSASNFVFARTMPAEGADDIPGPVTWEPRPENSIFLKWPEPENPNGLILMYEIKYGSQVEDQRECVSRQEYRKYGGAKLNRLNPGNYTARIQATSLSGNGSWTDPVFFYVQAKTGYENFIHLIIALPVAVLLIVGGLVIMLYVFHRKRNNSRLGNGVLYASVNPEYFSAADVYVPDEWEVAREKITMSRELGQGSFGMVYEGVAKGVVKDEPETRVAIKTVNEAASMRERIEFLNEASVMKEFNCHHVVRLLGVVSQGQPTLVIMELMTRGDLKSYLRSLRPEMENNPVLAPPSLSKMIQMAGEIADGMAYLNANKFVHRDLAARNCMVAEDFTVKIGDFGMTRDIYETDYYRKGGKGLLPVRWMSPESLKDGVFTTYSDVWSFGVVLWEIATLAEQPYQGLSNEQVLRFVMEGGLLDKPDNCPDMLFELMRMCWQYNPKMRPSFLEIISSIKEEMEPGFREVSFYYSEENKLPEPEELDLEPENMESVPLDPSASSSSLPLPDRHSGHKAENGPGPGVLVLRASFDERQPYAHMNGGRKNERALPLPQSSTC
Tyrosine-protein kinase ABL1 (Homo sapiens), sequence (P00519 whole entry): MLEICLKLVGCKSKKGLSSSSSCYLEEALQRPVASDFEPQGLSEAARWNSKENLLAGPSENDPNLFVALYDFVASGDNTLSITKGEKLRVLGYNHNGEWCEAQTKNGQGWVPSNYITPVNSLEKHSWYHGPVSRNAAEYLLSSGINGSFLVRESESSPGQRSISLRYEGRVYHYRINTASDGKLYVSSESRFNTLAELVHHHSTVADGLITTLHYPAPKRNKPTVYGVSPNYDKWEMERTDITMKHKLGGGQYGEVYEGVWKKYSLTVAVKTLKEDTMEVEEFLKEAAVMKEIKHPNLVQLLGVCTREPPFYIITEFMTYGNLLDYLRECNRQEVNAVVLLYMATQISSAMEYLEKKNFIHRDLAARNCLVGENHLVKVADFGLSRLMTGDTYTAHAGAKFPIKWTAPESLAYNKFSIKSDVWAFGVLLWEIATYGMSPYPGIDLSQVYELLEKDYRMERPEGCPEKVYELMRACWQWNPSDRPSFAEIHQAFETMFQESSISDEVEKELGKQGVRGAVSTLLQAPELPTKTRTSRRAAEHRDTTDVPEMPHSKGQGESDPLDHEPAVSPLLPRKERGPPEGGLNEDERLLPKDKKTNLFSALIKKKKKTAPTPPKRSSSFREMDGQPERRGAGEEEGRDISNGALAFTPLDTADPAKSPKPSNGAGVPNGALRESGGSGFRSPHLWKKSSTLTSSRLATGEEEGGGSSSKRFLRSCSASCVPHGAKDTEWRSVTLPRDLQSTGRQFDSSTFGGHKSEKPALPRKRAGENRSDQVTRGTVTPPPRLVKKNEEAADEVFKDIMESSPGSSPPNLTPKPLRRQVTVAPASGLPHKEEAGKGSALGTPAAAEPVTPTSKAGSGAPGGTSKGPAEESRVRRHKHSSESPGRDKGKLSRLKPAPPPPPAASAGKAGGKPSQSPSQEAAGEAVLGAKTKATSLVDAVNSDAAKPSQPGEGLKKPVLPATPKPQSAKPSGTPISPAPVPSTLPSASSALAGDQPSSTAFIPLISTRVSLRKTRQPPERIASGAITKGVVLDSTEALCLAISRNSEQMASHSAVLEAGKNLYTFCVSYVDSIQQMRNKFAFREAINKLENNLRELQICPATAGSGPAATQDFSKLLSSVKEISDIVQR
Mast/stem cell growth factor receptor Kit (Homo sapiens), sequence (P10721 whole entry): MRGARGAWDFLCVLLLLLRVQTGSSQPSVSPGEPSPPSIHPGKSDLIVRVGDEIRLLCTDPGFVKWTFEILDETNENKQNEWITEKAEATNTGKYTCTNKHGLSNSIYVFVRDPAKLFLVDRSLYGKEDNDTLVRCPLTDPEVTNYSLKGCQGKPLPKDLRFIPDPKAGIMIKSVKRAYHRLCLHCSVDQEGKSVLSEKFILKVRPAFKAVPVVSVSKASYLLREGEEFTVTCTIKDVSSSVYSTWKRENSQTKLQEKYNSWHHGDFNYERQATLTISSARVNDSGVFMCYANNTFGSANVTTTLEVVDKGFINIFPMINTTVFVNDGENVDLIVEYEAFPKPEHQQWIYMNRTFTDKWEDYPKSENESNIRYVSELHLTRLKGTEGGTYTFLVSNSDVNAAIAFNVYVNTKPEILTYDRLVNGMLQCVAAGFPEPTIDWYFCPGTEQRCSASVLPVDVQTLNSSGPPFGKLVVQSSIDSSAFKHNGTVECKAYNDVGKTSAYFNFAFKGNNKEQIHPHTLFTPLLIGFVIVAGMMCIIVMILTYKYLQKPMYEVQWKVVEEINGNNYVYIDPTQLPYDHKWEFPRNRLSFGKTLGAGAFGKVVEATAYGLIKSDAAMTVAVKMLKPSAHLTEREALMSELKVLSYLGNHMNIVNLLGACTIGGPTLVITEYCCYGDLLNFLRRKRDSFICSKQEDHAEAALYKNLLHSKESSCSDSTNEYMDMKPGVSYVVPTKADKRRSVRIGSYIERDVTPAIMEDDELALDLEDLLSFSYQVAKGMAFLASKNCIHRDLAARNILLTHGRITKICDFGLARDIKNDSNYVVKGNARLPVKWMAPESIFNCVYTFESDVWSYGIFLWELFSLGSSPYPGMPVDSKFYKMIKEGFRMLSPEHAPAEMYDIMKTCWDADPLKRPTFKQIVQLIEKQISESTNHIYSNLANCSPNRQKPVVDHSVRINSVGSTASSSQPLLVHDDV

clearance [1]: 47.2 mL/min/kg
inhibition [2]: 0.4%
inhibition [4]: 12.8%
inhibition [5]: 32.1%
inhibition [6]: 14.9%
inhibition [7]: Active
inhibition [8]: Active
IC50 [9]: > 1 µM
IC50 (SNU1): > 10 µM
inhibition [13]: Dose-dependent effect
Structure (SMILES): Fc1ccc(-c2cnc3nnc(C(F)(F)c4ccc5ncccc5c4)n3n2)cc1
Ratio IC50 [3]: 10000
IC50 [10]: > 10 µM
IC50 [11]: > 10 µM
IC50 [12]: > 10 µM
Ratio IC50 [14]: 10000
Ratio IC50 [15]: 10000
Ratio IC50 [16]: 10000
Ratio IC50 [17]: 10000
Ratio IC50 [18]: 10000
Ratio IC50 [19]: 10000
Ratio IC50 [20]: 10000
Ratio IC50 [21]: 10000
Ratio IC50 [22]: 10000
Ratio IC50 [23]: > 10000
selectivity ratio [24]: > 10000
